According to ChEMBL document CHEMBL1142304, “Synthesis and biological activity of phosphonate analogues and geometric isomers of the highly potent phosphoantigen (E)-1-hydroxy-2-methylbut-2-enyl 4-diphosphate” (J Med Chem, 2008):
Values belong to the compound of their own block, whether it stands above or below them. Calls of active or inactive are those of the source. The calls are words filed in the database; no cut-off is given here.

Tests used:
[1] = Effect on proliferation of human T cell expressing Vgamma9Vdelta2 receptor in cynomolgus monkey co-treated with IL2 assessed as circulating T cells in blood at 2.5 mg/kg, iv; format: functional
Procedure, shortened: (§1)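 Cynomolgus monkeys were dosed i.v. in Ringer lactate, either as a 30 min infusion (50 mL) or as a bolus depending on the series, with IL-2 0.6 M IU s.c. daily for 5 days. Blood was sampled predose and on days 4, 5, 7, 11 and 14. Circulating γδ-cells were counted by flow cytometry (Vγ9/CD3/CD69 staining, counting beads).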

T-cell [2] = assay: Effect on proliferation of human T cell expressing Vgamma9Vdelta2 receptor in cynomolgus monkey co-treated with IL2 assessed as circulating T cells in blood at 5 mg/kg, iv; format: functional, organism-based; parameters: dose 5 mg/kg
Procedure, shortened: (§2)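 Purpose-bred cynomolgus monkeys (7 male, 7 female, 1.8–3.5 kg) got an i.v. bolus in Ringer lactate, with IL-2 0.6 M IU s.c. daily for 5 days. Blood was taken predose and on days 4, 5, 7, 11 and 14. Whole-blood flow cytometry used anti-Vγ9, CD3 and CD69 staining, red-cell lysis and counting fluorospheres for absolute counts.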

T-cell [3] = assay: Effect on proliferation of human T cell expressing Vgamma9Vdelta2 receptor in cynomolgus monkey co-treated with IL2 assessed as circulating T cells in blood at 10 mg/kg, iv; format: functional, organism-based; parameters: dose 10 mg/kg; procedure, shortened: as §2
[4] = Chemical stability assessed as degradation at 60 degC after 24 hrs; format: physicochemical; conditions: read-out: Activity
Procedure, shortened: (§3)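 Pyrophosphate analogue tested as 0.3 mM solution and pyrophosphonate analogue as 0.5 mM solution under the stated temperature, 0.1 N HCl or H2O2 stress. Degradation was measured by ionic chromatography with conductometric detection and estimated as % of relative area.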

[5] = Chemical stability at 4 degC after 7 days; format: physicochemical; conditions: 168 h; procedure, shortened: as §3
Rattus norvegicus = assay: Drug level in iv dosed rat assessed as recovered compound after 7 days; format: ADME, organism-based; conditions: in vivo, 168 h
[6] = Chemical stability assessed as degradation in 3% H2O2 at 60 degC after 2 hrs; format: physicochemical; conditions: read-out: Activity; procedure, shortened: as §3
T-cell [7] = assay: Effect on proliferation of human T cell expressing Vgamma9Vdelta2 receptor in cynomolgus monkey co-treated with IL2 assessed as circulating T cells in blood at 0.02 mg/kg, iv; format: functional, organism-based; parameters: dose 0.02 mg/kg; procedure, shortened: as §1
[8] = Drug level in iv dosed rat assessed as excreted compound in urine; format: ADME, organism-based; conditions: read-out: Drug uptake
[9] = Agonist activity at human Vgamma9Vdelta2 receptor expressed in T cells assessed as stimulation of TNFalpha release by ELISA; format: functional, cell-based; conditions: T-cell
[10] = Chemical stability assessed as degradation at 25 degC after 7 days; format: physicochemical; conditions: 168 h; procedure, shortened: as §3

Structure (SMILES): C/C(=C\COP(=O)(O)OP(=O)(O)O)CO
- Activity [1]: 40%
- Activity (T-cell [2]): Active
- Activity (T-cell [3]): Active
- degraded at 24 h [4]: 14%
- Stability [5]: Stable
- Drug uptake (Rattus norvegicus): 80%
- degraded at 2 h [6]: 4%
- Activity (T-cell [7]): Active
- dose excreted [8]: 50%
- EC50 [9]: 0.39 nM
- degradation [10]: 5%

Structure (SMILES): C/C(=C/CO)COP(=O)(O)OP(=O)(O)O
- EC50 [9]: > 100000 nM

Structure (SMILES): CC(O)(CBr)CCOP(=O)(O)OP(=O)(O)O (configuration not stated) [BROMOHYDRIN PYROPHOSPHATE]
- EC50 [9]: 23.9 nM

Structure (SMILES): C/C(=C/COP(=O)(O)OP(=O)(O)O)CO
- EC50 [9]: 252 nM

Structure (SMILES): C/C(=C\CO)COP(=O)(O)OP(=O)(O)O
- EC50 [9]: 93.5 nM

The remaining lines, values ahead:

- EC50 [9]: > 100000 nM
Structure (SMILES): C/C(=C/CO)CCP(=O)(O)O

- EC50 [9]: > 100000 nM
Structure (SMILES): C/C(=C/CO)CCP(=O)(O)OP(=O)(O)O
